From PubChem
Arr AP2 block: inhibitors of human beta-arrestin and AP2 interaction | 0.31% of 340,000 active | inhibition, % at 10 µM | AID 504490 | FITC-arrestin peptide / GST-AP2 beads, flow cytometry; AP2 beta2 appendage carries R879A mutation;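 active = inhibition above a set limit, near 3 SD of compounds lacking own fluorescence, cut at about 54% in these data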
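System: GST-AP2 R879A glutathione beads | Also added: FITC-arrestin peptide, 50 nM | Times: 12 min plus 1 h, RT | Signal: Bead flow cytometry, FITC channel | Buffer or medium: PBS with 0.05% Tween 20 and 0.1% BSA | Read-out basis: Percent drop in bead-associated FITC signal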
ATG4B inh: ATG4B (human) cysteine protease inhibition; AID 504462; Q9Y4P1; inhibition, % at 8.33 µM; ATG4B cleavage of LC3-PLA2, NBD-HPC fluorescence, 1 h; 0.51% of 340,000 active; in the data active = inhibition above about 40%
Myeloid diff MLP: myeloid differentiation induction; calls only at 10 µM; 1% of 360,000 active; ER-HoxA9 myeloid progenitors, lysozyme-GFP differentiation, flow cytometry;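 active = normalized GFP-positive differentiation at or above the plate's own cutoff, the solvent-only control mean plus 3 SD; inconclusive = no clear call, values can overlap the other calls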;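 note: cells exposed to compound for four days before flow analysis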
ABCB6 inh 2: blocks the human ABCB6 transporter | K562-ABCB6 porphyrin accumulation, flow cytometry, 1 h; stronger effect = lower value | 0.19% of 360,000 active | Q9NP58 | fluorescence ratio to DMSO, % at 10 µM;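 active = fluorescence ratio to DMSO below 75%, the collection mean minus 3 SD; inconclusive = too few cells collected in the well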;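 note: signal is porphyrin accumulated inside mitochondria; lower ratio means ABCB6 inhibition with less porphyrin fluorescence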
NRP1-CendR mod: modulators of CendR peptide binding to human neuropilin-1 | O14786 | FAM-RPARPAR peptide binding to NRP-1, fluorescence polarization | inhibition, % at 25 µM | 0.85% of 360,000 active;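 active = inhibition or corrected inhibition above about 18%, plus a signal ratio from 0.5 to 1.5, limit read from the data, passing the limit was not always enough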
Target sequence (O14786 whole entry, looked up): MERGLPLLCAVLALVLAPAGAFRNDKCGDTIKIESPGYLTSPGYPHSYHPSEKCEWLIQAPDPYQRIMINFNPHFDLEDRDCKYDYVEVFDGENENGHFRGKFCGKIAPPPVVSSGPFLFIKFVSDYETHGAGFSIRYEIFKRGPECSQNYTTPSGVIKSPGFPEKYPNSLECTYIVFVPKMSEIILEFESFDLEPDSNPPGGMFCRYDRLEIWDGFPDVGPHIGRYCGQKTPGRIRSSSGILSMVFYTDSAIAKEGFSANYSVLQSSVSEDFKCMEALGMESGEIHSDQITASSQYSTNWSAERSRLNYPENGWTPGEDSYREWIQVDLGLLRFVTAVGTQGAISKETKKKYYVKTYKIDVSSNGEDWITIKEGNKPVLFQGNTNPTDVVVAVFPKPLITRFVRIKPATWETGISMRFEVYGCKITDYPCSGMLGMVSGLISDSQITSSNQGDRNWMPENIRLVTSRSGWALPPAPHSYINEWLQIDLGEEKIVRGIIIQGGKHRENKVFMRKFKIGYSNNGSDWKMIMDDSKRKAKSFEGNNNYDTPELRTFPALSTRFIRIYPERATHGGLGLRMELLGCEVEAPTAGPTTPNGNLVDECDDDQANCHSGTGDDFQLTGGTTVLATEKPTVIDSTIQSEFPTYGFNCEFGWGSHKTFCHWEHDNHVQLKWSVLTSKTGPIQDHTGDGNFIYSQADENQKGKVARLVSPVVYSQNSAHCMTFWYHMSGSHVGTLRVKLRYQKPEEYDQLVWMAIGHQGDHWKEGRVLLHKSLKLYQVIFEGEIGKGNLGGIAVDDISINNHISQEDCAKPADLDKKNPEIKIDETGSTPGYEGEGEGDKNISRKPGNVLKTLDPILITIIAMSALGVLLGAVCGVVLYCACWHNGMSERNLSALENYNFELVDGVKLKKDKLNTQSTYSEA
Granule exo inh: blocks lytic granule exocytosis; inhibition, % at 10 µM; 0.66% of 360,000 active; TALL-104 LAMP-1 surface exposure, flow cytometry; cells stimulated with thapsigargin and PMA;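 active = inhibition above about 55%, limit read from the data; inconclusive = no clear call, values can overlap the other calls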
A number is an active result; . = inactive; ? = inconclusive; / = no result shown; + = active, no number. The list is not random: actives were taken first. Their share in the collection is about 3.3%.

SMILES	Arr AP2 block	ATG4B inh	Myeloid diff MLP	ABCB6 inh 2	NRP1-CendR mod	Granule exo inh
O=C1CC(c2ccc(Cl)cc2)CC(O)=C1C=NCCO (centres undefined)	.	.	.	.	16	.
Cc1nc2ccc(S(=O)(=O)NCC(=O)N(C)Cc3ccccc3)cc2s1	.	.	.	.	26	.
CC(C)CN(C(=O)COc1ccc(-c2nnco2)cc1)C1CCS(=O)(=O)C1 (centres undefined)	.	.	.	.	.	.
C=CCN1c2ccccc2C(=O)CS1(=O)=O	.	.	.	.	.	.
Cc1ncc2c(n1)NC(=O)NC2	.	.	.	.	.	.
C[C@H](CO)N1C[C@H](C)[C@@H](CN(C)Cc2ccc(C(=O)O)cc2)Oc2c(NC(=O)Cc3ccccc3)cccc2C1=O	.	.	.	.	30	.
Cc1c(-n2cc(C(=O)c3cc(Br)ccc3O)cc(C#N)c2=O)c(=O)n(-c2ccccc2)n1C	.	.	.	.	.	.
C[C@H]1CN[C@@H](CCO)/C1=C\c1ccccc1	.	.	.	.	.	.
N#CC1=C(N)NC(SCc2ccc(Cl)cc2)=C(C#N)C12CCCCC2	.	.	.	.	29	.
O=C1[C@@H](Oc2ccccc2)[C@@H](c2cccnc2)N1c1ccccc1	.	.	.	.	.	.
CCN1/C(=C/c2ccc3cc(C)ccc3[n+]2CC)Sc2cc(C)c(C)cc21	.	.	/	.	.	57
NC(=O)C1CCN(C(=O)C2CCC(=O)N(C3CCCCCC3)C2)CC1 (centres undefined)	.	.	.	.	.	.
O=C(CCc1nc2ccccc2c(=O)[nH]1)Nc1cc(Cl)ccc1N1CCCCC1	.	.	+	.	.	.
CC(=O)Oc1c(S(=O)(=O)c2ccccc2)c(C)nn1C(C)(C)C	.	.	.	.	.	.
C[C@@H]1CN([C@@H](C)CO)C(=O)c2cccc(NS(C)(=O)=O)c2O[C@H]1CN(C)Cc1ccc(C(=O)O)cc1	.	.	.	.	26	.
COc1ccc(-n2nc(C(=O)c3cccs3)cc(-c3nc4ccccc4[nH]3)c2=N)cc1	.	.	+	.	.	.
COCCCNC(=O)C(C)N1c2cccc3cccc(c23)S1(=O)=O (centres undefined)	.	.	.	.	.	.
COc1cc2c(-c3ccccc3O)nc3c(c(C)nn3-c3ccccc3)c2cc1OC	.	.	.	.	33	.
CC(C)(Oc1ccc(Cl)cc1)C(=O)Nc1ccc(S(=O)(=O)Nc2ncccn2)cc1	.	.	/	.	.	.
CCc1ccc(N2CN=c3s/c(=C\c4ccccc4)c(=O)n3C2)cc1	.	.	.	.	.	.
CC1(C)CCC/C(=C\c2ccccc2)C1=O	.	.	.	.	20	.
COCCOC(=O)C(C#N)c1nc2ccccc2nc1N1CCN(Cc2ccccc2)CC1 (centres undefined)	.	.	+	.	.	.
CC(C)(C)OC(=O)NCC12C=CC(O1)C1C(=O)N(Cc3ccccc3)C(=O)C12 (centres undefined)	.	.	.	.	.	85
Cc1ccc(O)c(C(=O)c2cc(C#N)c(=O)n(-c3c(C)n(C)n(-c4ccccc4)c3=O)c2)c1	.	.	+	.	.	.
CC1CCN(C(=O)c2nc[nH]c2C(=O)N2CCC(C)CC2)CC1	.	.	.	.	36	.
SMILES	Arr AP2 block	ATG4B inh	Myeloid diff MLP	ABCB6 inh 2	NRP1-CendR mod	Granule exo inh
O=C(CN1CCN(C(=O)c2ccccc2Cl)CC1)Nc1cccc(S(=O)(=O)N2CCCC2)c1	.	.	.	.	.	.
CCOc1ccc(Cl)cc1-c1cc(C(=O)NCc2cccc(C(F)(F)F)c2)[nH]n1	/	/	.	.	.	.
CN(C)NC(=O)C(NC(=O)c1ccccc1)C12CC3CC(CC(C3)C1)C2 (centres undefined)	.	.	+	.	.	.
[O-][n+]1c(/C=C/c2ccccc2)ccc2ccccc21	.	.	.	.	.	87
O=[N+]([O-])c1cc([N+](=O)[O-])c2nonc2c1Nc1ccc(O)cc1	.	.	.	.	.	.
COc1cc2c(cc1N/C=C(\C#N)c1nc(-c3ccccc3)cs1)oc1ccccc12	.	.	+	.	.	.
CC(CNC(=O)c1ccc2c(c1)OCO2)c1ccc([N+](=O)[O-])cc1 (centres undefined)	.	.	.	.	.	.
CCCCn1c(N)c(N(CCOC)C(=O)COC(=O)/C=C/c2ccc(Br)cc2)c(=O)[nH]c1=O	.	.	.	.	23	.
O=C1S/C(=C\c2ccc(N3CCOCC3)o2)C(=O)N1Cc1ccc(F)cc1	.	.	.	.	.	.
COC(=O)c1ccc(NC(=O)CCC(=O)c2ccc(F)cc2)cc1	.	.	.	.	.	.
Cc1cccc(CNc2ncnc3ccc(-c4ccc5c(c4)OCO5)cc23)c1	.	.	.	.	.	.
